Shown are actives, neighbours in structure and some others; about 0.99% of the full set was active somewhere.
Insulin prom up: MIN6 insulin promoter up-regulation. actives 0.3% (n = 190,000). z-score at 5 µM. AID 1625. MIN6 insulin promoter-GFP reporter, high-content imaging; active compounds read high;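 active = z-score above 3 at 5 µM with at least 500 cells counted in the well; inconclusive = wells under 500 cells, flagged as cytotoxic or low count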
Tn6 DDE FP: inhibitors of Tn6 peptide binding to human fibrin DD(E); P02675; Fibrin DD(E) TRITC-Tn6 fluorescence polarization displacement; inhibition, % at 8.3 µM; actives 0.21% (n = 370,000); AID 720509;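 active = inhibition above a per-campaign cutoff: mean of compounds within control limits plus 3 SD, cut at about 15% in these data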;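 also: 0% = median of all compound wells on the plate and 100% = blocking peptide control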
ABCB1 inh: blocks JC-1 efflux by human ABCB1 transporter. actives 0.067% (n = 190,000). CCRF-Adr cells, flow cytometry. P08183. inhibition, % at 6.6 µM; in the data active = inhibition above about 40%;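 also: 0% = vehicle and 100% = reference inhibitor; higher value means more JC-1 retained so stronger ABCB1 efflux block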
GRK2 inh: human GRK2 inhibition via aptamer displacement; actives 0.59% (n = 330,000); bead flow cytometry, FAM-aptamer displacement from GRK2; P25098; inhibition of aptamer binding, % at 10 µM;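 active = inhibition of aptamer binding above 40%, roughly 3 SD of noise, on plates passing a quality check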;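 also: median bead fluorescence of bound FAM aptamer so fluorescent compounds give negative values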
ABCG2 inh: inhibitors of human ABCG2 transporter, ABCB1 counter-screen; Q9UNQ0; IgMXP3 cells, JC-1 efflux, flow cytometry; inhibition, % at 6.6 µM; actives 0.1% (n = 190,000);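 active = inhibition above 80%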;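 also: 0% = DMSO and 100% = nicardipine control wells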
Target sequence (Q9UNQ0 whole entry, looked up): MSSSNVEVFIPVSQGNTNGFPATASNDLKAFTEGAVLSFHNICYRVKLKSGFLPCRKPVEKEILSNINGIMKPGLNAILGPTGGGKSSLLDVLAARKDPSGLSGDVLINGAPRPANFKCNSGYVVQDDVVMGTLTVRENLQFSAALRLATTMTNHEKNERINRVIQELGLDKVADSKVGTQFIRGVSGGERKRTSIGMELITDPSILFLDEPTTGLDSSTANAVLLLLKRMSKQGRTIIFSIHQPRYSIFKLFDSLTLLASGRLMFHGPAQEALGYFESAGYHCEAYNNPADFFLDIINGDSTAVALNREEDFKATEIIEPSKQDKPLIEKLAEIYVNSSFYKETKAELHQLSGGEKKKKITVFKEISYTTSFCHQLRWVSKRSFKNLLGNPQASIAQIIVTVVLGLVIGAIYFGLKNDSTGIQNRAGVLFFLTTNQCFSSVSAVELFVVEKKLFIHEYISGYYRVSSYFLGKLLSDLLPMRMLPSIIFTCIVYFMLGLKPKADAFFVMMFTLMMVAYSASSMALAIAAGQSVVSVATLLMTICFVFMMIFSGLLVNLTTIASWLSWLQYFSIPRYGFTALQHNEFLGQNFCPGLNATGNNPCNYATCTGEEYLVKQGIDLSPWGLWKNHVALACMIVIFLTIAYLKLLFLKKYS
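Assay system – ABCG2 IgMXP3 and barcoded ABCB1 CCRF-Adr cell mix · Input – 3 million cells/mL in well · Reagent – JC-1 fluorescent substrate · Compound – single test compound dose, 6.6 µM final · Timing – 10 min exposure at 25 °C with rotation, no wash · Detection – flow cytometry of retained JC-1 fluorescence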
Tn7 DDE FP: inhibitors of Tn7 peptide binding to human fibrin DD(E); FP displacement of FITC-Tn7 peptide from fibrin DD(E); 0% = median of compound wells per plate; inhibition, % at 8.3 µM; actives 0.13% (n = 370,000);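 active = inhibition above the mean of compounds falling within the control limits plus 3 SD of them, cut at about 14% in these data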;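 also: 0% = plate median of compound wells and 100% = 10 µM Aha-Tn7 peptide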
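Measure: % inhibition scaled between sample-field median and high-control FP; Test system: human fibrin DD(E); Quantity: 2 µM final DD(E) protein; Doses: one dose, 8.3 µM nominal; Schedule: compound with protein 10 min, then 3 h after probe, room temperature; Detection: fluorescence polarization; Medium: Tris buffer with calcium and detergent, pH 7.8.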
ABCB1 single pt: confirmation of human ABCB1 transporter inhibitors, ABCG2 counter-screen. shares compounds with ABCG2 inh. CCRF-Adr cells, JC-1 efflux, flow cytometry. AID 1451. inhibition, % at 6.6 µM. actives 7% (n = 270);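 active = inhibition of pump activity above 50%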;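 also: 0% = DMSO and 100% = nicardipine full pump inhibition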
ABCG2 confirm: confirmation of human ABCG2 transporter inhibitors, ABCB1 counter-screen; shares compounds with ABCG2 inh; IgMXP3 cells, JC-1 efflux, flow cytometry; inhibition, % at 6.6 µM; actives 6% (n = 270); AID 1453;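 active = inhibition above 50%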;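 also: 0% = DMSO wells and 100% = nicardipine pump inhibitor wells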
IgMXP3 autofluor: counter-screen for ABCG2 inhibitors: compound fluorescence in IgMXP3 cells | shares compounds with ABCG2 inh | compound autofluorescence 488/530 nm, flow; active compounds read high | fluorescence at 6.6 µM | actives 30% (n = 270) | AID 1480;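 active = fluorescence in ABCG2-expressing cells above the plate's control-well mean plus 3 SD, cut at about 15 in these data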;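 also: median cell fluorescence with compound minus that of DMSO-treated control cells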
CCRF-Adr fluor: counter-screen for ABCB1 inhibitors: compound fluorescence in CCRF-Adr cells. fluorescence at 6.6 µM. shares compounds with ABCG2 inh. compound autofluorescence 488/530 nm, flow cytometry; active compounds read high. AID 1483. actives 30% (n = 270);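 active = fluorescence beyond the plate control mean plus 3 SD, with a fluorescence-to-maximum score over 2, cut at about 25 in these data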
Active calls of the source: *; ? = inconclusive; nt = no result given; + = active, no number.

SMILES	Insulin prom up	Tn6 DDE FP	ABCB1 inh	GRK2 inh	ABCG2 inh	Tn7 DDE FP	ABCB1 single pt	ABCG2 confirm	IgMXP3 autofluor	CCRF-Adr fluor
CCc1ccc(NC(=O)CSc2nc3ccccc3c(=O)n2CCCC(=O)N2CCCC2)cc1	1.1	6	71*	2	70	1	24	44	-3.4	-5.6
CCCN(CCC)CCOc1cc(C)ccc1C(C)C	-0.05	0	137*	8	+	2	1	-1	13	37*
COC(=O)CN(Cc1cn(Cc2ccccc2)nn1)S(=O)(=O)c1ccccc1Br	nt	3	nt	nt	nt	-2	nt	nt	nt	nt
CCOC(=O)c1cc(C#N)c(SCC(=O)c2cc(C#N)c(SC)nc2C)nc1C	-4.9	-9	nt	0	nt	-1	nt	nt	nt	nt
Cc1ccc(/C=C2\CCC3=C2OC(N)=C(C#N)C3c2ccc(C)cc2)cc1 (centres undefined)	2.1	nt	56*	0	85*	nt	-1	10	65*	87*
Oc1ccccc1C=Nn1c(-c2ccccc2F)n[nH]c1=S	nt	4	nt	nt	nt	0	nt	nt	nt	nt
CC1=C/C(=C\c2ccc(Br)o2)C(=O)O1	nt	2	0	96*	1	1	nt	nt	nt	nt
O=C(CSc1nnc(-c2cnccn2)n1-c1ccccc1)Nc1ccc2c(c1)OCCO2	nt	-2	nt	nt	nt	2	nt	nt	nt	nt
COc1ccc(C2C3=C(CCCC3=O)Nc3ccc4ncccc4c32)cc1OC (centres undefined)	nt	2	63*	2	0	1	5	16	0.96	10
Cc1cc(C)c(N=Cc2c(O)n(-c3nccs3)c(=O)c3ccccc23)c(C)c1	0.58	4	4	7	11	-3	nt	nt	nt	nt
N#CCCN(C(=O)COC(=O)c1n[nH]c2ccccc12)c1ccccc1	nt	0	nt	0	nt	-2	nt	nt	nt	nt
CC(=O)NCCNc1nc2cc(-c3ccc(Cl)cc3C)sc2c(=O)n1C	nt	5	nt	nt	nt	2	nt	nt	nt	nt
CCC(=O)Nc1cccc(C(=O)OCc2cccc([N+](=O)[O-])c2)c1	-0.51	-4	4	nt	93*	-10	6	28	0.66	-1.8
CC(C)CCOc1cccc(OCC(=O)O)c1	0.71	1	30	nt	108*	1	1	3	8.3	-0.84
CC(C)C[C@H]1COc2cccc(F)c2S(=O)(=O)N1Cc1cn(CC2CCCCC2)nn1	nt	-2	nt	nt	nt	6	nt	nt	nt	nt
O=C(COC(=O)c1ccccc1OCC(=O)Nc1ccc(Br)cc1)Nc1ccccc1	0.36	1	3	0	84*	2	1	26	-0.79	-0.74
C#CCCCN([C@@H](CC(C)C)C(=O)OC)S(=O)(=O)c1ccc(F)cc1Br	nt	-4	nt	nt	nt	-1	nt	nt	nt	nt
CC1=NN(c2ccc([N+](=O)[O-])cc2)C(=O)/C1=C\N(C)C	nt	0	6	0	80	-2	10	38	-0.09	-0.59

Compound activity deposited in PubChem BioAssay by several laboratories.
